From ChEMBL document CHEMBL1141063, “Ligands with dual vitamin D3-agonistic and androgen-antagonistic activities” (Bioorg Med Chem Lett, 2005) come the findings set out here.

Assay [1] has as its target T1, Vitamin D3 receptor (Homo sapiens) (UniProt P11473).
T1 sequence (whole entry): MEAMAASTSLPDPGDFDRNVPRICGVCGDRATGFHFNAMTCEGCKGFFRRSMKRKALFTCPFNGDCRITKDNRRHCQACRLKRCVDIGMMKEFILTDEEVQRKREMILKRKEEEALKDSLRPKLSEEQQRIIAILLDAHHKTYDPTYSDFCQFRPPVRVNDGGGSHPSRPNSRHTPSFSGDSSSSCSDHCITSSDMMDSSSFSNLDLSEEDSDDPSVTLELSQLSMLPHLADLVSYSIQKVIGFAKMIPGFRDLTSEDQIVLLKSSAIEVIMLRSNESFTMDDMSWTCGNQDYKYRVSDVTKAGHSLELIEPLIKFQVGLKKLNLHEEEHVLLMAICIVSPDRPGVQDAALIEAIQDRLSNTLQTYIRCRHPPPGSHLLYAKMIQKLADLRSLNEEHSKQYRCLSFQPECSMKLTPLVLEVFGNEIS
Put plainly: Vitamin D3 agonistic activity as effective dose for HL-60 monocytic cell differentiation. The format is functional, cell-based. The essentials: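 HL-60 cells held in RPMI 1640 with or without test compound for three days. Cells were then mixed 1:1 (v/v) with PBS containing 0.2% NBT and 20 nM TPA and kept 20 min at 37 °C. NBT-positive cells were counted among 200–300 cells to give the ED50. Differentiation was also checked by Wright–Giemsa morphology.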

A short description of assay [2]: Activity ratio of effective dose against vitamin D3 and inhibitory activity against androgen antagonistic activity. Type of assay: functional. The method in brief: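 Ratio of ED50 for HL-60 differentiation to IC50 for SC-3 growth inhibition. HL-60: cells in RPMI 1640 with or without compound for three days, then NBT 0.2% plus TPA 20 nM in PBS (1:1) for 20 min at 37 °C; NBT-positive cells counted among 200–300. SC-3: cells in MEM, 10% FBS, 10 nM testosterone with or without compound, three days, 37 °C, 5% CO2.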

For assay [3], the target named is T2, Androgen receptor (Homo sapiens, UniProt P10275).
T2 sequence (P10275 whole entry): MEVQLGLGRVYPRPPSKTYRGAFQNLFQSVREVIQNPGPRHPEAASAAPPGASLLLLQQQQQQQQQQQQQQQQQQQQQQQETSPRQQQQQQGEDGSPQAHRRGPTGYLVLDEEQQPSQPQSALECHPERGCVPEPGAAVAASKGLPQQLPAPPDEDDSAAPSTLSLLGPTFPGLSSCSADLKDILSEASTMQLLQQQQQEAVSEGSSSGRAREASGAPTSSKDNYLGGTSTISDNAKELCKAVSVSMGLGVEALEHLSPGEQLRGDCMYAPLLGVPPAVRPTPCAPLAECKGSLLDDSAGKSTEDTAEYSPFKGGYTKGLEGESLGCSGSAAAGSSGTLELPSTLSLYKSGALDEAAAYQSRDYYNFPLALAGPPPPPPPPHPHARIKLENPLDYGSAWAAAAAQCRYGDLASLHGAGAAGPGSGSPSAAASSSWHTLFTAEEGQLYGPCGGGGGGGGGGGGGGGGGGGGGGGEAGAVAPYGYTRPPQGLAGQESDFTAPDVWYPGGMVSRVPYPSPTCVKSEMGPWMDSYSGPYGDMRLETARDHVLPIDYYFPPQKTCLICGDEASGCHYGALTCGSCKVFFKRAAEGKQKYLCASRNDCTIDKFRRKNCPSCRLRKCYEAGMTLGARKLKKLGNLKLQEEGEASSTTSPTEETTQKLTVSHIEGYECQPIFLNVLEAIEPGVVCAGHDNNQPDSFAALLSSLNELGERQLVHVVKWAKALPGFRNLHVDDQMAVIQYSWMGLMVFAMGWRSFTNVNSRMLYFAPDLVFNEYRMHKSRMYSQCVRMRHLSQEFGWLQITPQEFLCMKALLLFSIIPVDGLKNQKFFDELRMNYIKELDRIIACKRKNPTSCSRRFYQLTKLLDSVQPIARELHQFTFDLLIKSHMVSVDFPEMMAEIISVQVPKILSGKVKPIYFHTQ
The assay is described as follows: Binding affinity to androgen receptor by incubation with GST-hARLBD and [3H]testosterone.

For orientation: Ki means the equilibrium dissociation constant of an inhibitor or competing ligand from its target. Read a high Ki as lower affinity. Compound `CCC(CC)(c1ccc(NCCC(C)(C)O)c(C)c1)c1ccc(NCCC(C)(C)O)c(C)c1` showed an ED50 in assay [1] of 900 nM. Further, the Ratio in assay [2] came to 0.13. Besides, the Ki in assay [3] came out at 3380 nM.

In assay [1], `CCC(CC)(c1ccc(NCCC(C)(C)O)c(C)c1)c1ccc(OCC(=O)C(C)(C)C)c(C)c1` showed an ED50 of 370 nM. Moreover, the Ratio in assay [2] stood at 0.45. This compound came in with a Ki in assay [3] of 2900 nM.

In assay [1], `CCC(CC)(c1ccc(O)c(C)c1)c1ccc(NCC(=O)C(C)(C)C)c(C)c1` yielded an ED50 of 1500 nM. For the same compound, the Ratio in assay [2] was 0.43.

For the compound `CCC(CC)(c1ccc(NCC(O)C(C)(C)C)c(C)c1)c1ccc(NCC(O)C(C)(C)C)c(C)c1` (centres undefined), the ED50 in assay [1] was 1200 nM. In addition, the Ratio in assay [2] was found to be 1.2.

In assay [1], `CCC(CC)(c1ccc(OCC(O)CO)c(C)c1)c1ccc(OCC(O)C(C)(C)C)c(C)c1` (centres undefined) returned an ED50 of 44 nM. Moreover, the Ratio in assay [2] stood at 2.31.

Turning to `CCC(CC)(c1ccc(NCC(O)CO)c(C)c1)c1ccc(OCC(=O)C(C)(C)C)c(C)c1` (centres undefined), the ED50 in assay [1] worked out at 110 nM. Also, in assay [2], the Ratio stood at 14.5. The compound further returned a Ki in assay [3] of 1170 nM.

As to `CCC(CC)(c1ccc(NCC(O)CO)c(C)c1)c1ccc(OCC(O)C(C)(C)C)c(C)c1` (centres undefined), the ED50 in assay [1] was 52 nM. Moreover, the Ratio in assay [2] was determined as 5.78. For the same compound, the affinity in assay [3] corresponds to a Ki of 1510 nM.

Take `CCC(CC)(c1ccc(OCC(=O)C(C)(C)C)c(C)c1)c1ccc(OCC(=O)C(C)(C)C)c(C)c1`: the ED50 in assay [1] came to 410 nM. Moreover, the Ratio in assay [2] worked out at 0.22.

In assay [1], `CCC(CC)(c1ccc(NCC(=O)C(C)(C)C)c(C)c1)c1ccc(OCC(=O)C(C)(C)C)c(C)c1` came in with an ED50 of 450 nM. Besides, the Ratio in assay [2] stood at 0.38.

As to `CCC(CC)(c1ccc(NCC(=O)C(C)(C)C)c(C)c1)c1ccc(NCC(=O)C(C)(C)C)c(C)c1`, the ED50 in assay [1] came out at 450 nM. Besides, the Ratio in assay [2] was found to be 0.45.
